The nature of data set [1]: Half life in human serum at 200 uM by RP-HPLC analysis. Format: ADME. In outline: (§1)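 DMSO stock (10 mM) added to prewarmed human serum (male AB plasma) to a final 200 μM. Incubated at 37 ± 0.5 °C; aliquots deproteinized with acetonitrile containing 0.1% TFA. Parent, aspirin and metabolites quantified by RP-HPLC, calibration 1–200 μM. Pseudo-first-order half-life; peak aspirin expressed as % of initial carbonate. At least triplicate.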

A short description of data set [2]: Chemical stability of the compound in phosphate buffer assessed as unchanged compound after 3 hrs at pH 7.4 by RP-HPLC analysis. Format: physicochemical. Particulars: read-out: Stability. In short, it runs like this: (§2)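 A 0.5 mM DMSO solution (2 mL) was diluted to 10 mL with 0.1 M HCl (pH 1.0) or 50 mM phosphate buffer (pH 7.4). Held at 37 ± 0.5 °C and sampled over time by RP-HPLC on C18 with acetonitrile/water 0.1% TFA gradient. Percent unchanged reported at 3 h. Triplicate.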

A short description of data set [3]: Chemical stability of the compound in acidic medium assessed as unchanged compound after 3 hrs at pH 1 by RP-HPLC analysis. Conditions: read-out: Stability. The format is physicochemical. In outline:
as §2

Another data set is filed under the species Homo sapiens. Put plainly: Chemical stability of compound in human serum assessed as maximal amount of aspirin released. The format is ADME. In short, it runs like this: as §1
The nature of data set [4]: Antiaggregatory activity in plasma rich human platelets assessed as inhibition of collagen-induced platelet aggregation preincubated for 10 mins before collagen challenge measured 10 mins after stimulus addition. The format is functional. In short, it runs like this:
(§3)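 Human PRP from citrated venous blood of drug-free healthy volunteers, centrifuged 210g for 20 min. Compound (vehicle 0.5% DMSO) preincubated 10 min, then collagen at submaximal 0.8–1.5 μg/mL. Light-transmission aggregometry with stirring at 1000 rpm, 37 °C, recorded 10 min. Reported as % inhibition versus control (at 300 μM) or IC50 by nonlinear regression. At least five experiments.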

The subject of data set [5] is Aorta. As to the kind of experiment: Vasodilatory activity at endothelium denuded Wistar rat thoracic aorta assessed as relaxation of phenylephrine-induced contraction preincubated for 30 mins before phenylephrine challenge in presence of 1 uM soluble guanylate cyclase inhibitor H-[1,2,4]Oxadiazolo[4,3-a]quinoxalin-1-one. Format: functional, tissue-based. In outline:
(§4)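 Male Wistar rat (180–200 g) thoracic aorta strips at 37 °C, 95% O2/5% CO2, pH 7.4, equilibrated 1.5 h, then precontracted with 1 μM L-phenylephrine. Cumulative vasodilator concentrations added at plateau; isometric recording. EC50 ± SEM from at least five experiments. ODQ runs: 1 μM inhibitor added before contraction, preincubated ≥30 min before vasodilator.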

The next data set concerns Platelet. Put plainly: Antiaggregatory activity in plasma rich human platelets assessed as inhibition of collagen-induced platelet aggregation at 300 uM preincubated for 10 mins before collagen challenge measured 10 mins after stimulus addition. Format: functional. In outline: as §3
Data set [6] concerns Aorta. Put plainly: Vasodilatory activity at endothelium denuded Wistar rat thoracic aorta assessed as relaxation of phenylephrine-induced contraction. Format: functional, tissue-based. In outline:
as §4

Data set [7] deals with Aorta. Put plainly: Vasodilatory activity at endothelium denuded Wistar rat thoracic aorta assessed as relaxation of KCL-induced contraction preincubated for 30 mins before KCL challenge. The format is functional, tissue-based. In short, it runs like this: (§5)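 Endothelium-denuded thoracic aorta strips from male Wistar rats (180–200 g) at 37 °C, gassed 95% O2/5% CO2, pH 7.4. Equilibrated 1.5 h, contracted with 25 mM KCl, then cumulative compound concentrations added at plateau; isometric tension recorded. EC50 ± SEM; at least five experiments. For glibenclamide runs, 10 μM added before contraction, ≥30 min before vasodilator.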

In data set [8] the test system is Aorta. Put plainly: Vasodilatory activity at endothelium denuded Wistar rat thoracic aorta assessed as relaxation of KCl-induced contraction preincubated for 30 mins before KCl challenge in presence of 10 uM ATP-modulated K+ channel inhibitor glibenclamide. The format is functional, tissue-based. In outline:
as §5

These results are taken from ChEMBL document CHEMBL1817543, “New nitric oxide or hydrogen sulfide releasing aspirins” (J Med Chem, 2011).

Active and inactive are the calls of the source. The rule behind the calls is not given here.

As for `CC(=O)Oc1ccccc1C(=O)OCOC(=O)OCC(CO[N+](=O)[O-])O[N+](=O)[O-]` (configuration not stated), in [1], the half-life at 200 µM is < 1 min. Further, the results for the remaining at 3 h in [2] and in data set [3] were 85% and 98%, respectively. Further, in the data set listed under Homo sapiens, the Activity amounted to 25%. Also, the IC50 in data set [4] was 93 µM.
`CC(=O)Oc1ccccc1C(=O)OCOC(=O)Oc1ccc(CC(CO[N+](=O)[O-])O[N+](=O)[O-])cc1` (configuration not stated) gave a half-life at 200 µM in data set [1] of 2.2 min. Moreover, the remaining at 3 h was determined as 95% in [2] and 98% in data set [3]. For the same molecule, the Activity in the data set filed under Homo sapiens is given as 34%. Also, the IC50 in [4] is 103 µM.
Molecule `CC(=O)Oc1ccccc1C(=O)OCOC(=O)OCCOc1ccc(-c2cc(=S)ss2)cc1` showed a half-life at 200 µM in data set [1] of 3 min. The remaining at 3 h is 96% in data set [2] and 98% in data set [3]. In addition, in the data set filed under Homo sapiens, the Activity was 42%. Also, the IC50 in data set [4] stood at 16 µM.
Regarding `CC(=O)Oc1ccccc1C(=O)OCOC(=O)Oc1ccc(-c2cc(=S)ss2)cc1`, the half-life at 200 µM in data set [1] stood at 2.1 min. Moreover, the figures for the remaining at 3 h in data set [2] and in [3] were 80% and 96%, respectively. Further, the Activity in the data set listed under Homo sapiens turned out to be 36%. The IC50 in data set [4] was determined as 150 µM.
For `O=[N+]([O-])OCC(Cc1ccc(O)cc1)O[N+](=O)[O-]` (configuration not stated), the EC50 was > 100 µM in the data set with Aorta [5] and 0.13 µM with Aorta [6]. Further, the outcome with Platelet was inactive.
On to `Oc1ccc(-c2cc(=S)ss2)cc1`, for which the EC50 turned out to be 5.9 µM in the data set with Aorta [7] and 17 µM in the data set on Aorta [8]. In the data set on Platelet, the outcome was inactive.
Molecule `CC(=O)Oc1ccccc1C(=O)O` [ASPIRIN] displayed a half-life at 200 µM in data set [1] of 63 min. The remaining at 3 h in [2] and in [3] was 90% throughout. Also, the IC50 in [4] was 54 µM.
On to `O=[N+]([O-])OCCCc1ccc(O)cc1`, for which the EC50 in the data set with Aorta [5] is > 100 µM; with Aorta [6] it was 1 µM.
Turning to `OCCOc1ccc(-c2cc(=S)ss2)cc1`, the EC50 in the data set with Aorta [7] stood at 8 µM; in the data set with Aorta [8] it was 16 µM.
In the case of `O=[N+]([O-])OCCCO` [ABRUCOMSTAT], the results for the EC50 in the data set with Aorta [5] and with Aorta [6] were > 100 µM and 4 µM, respectively. Besides, the outcome in the data set with Platelet was inactive.
As to `CC(=O)Oc1ccccc1C(=O)OCOC(=O)OCCCO[N+](=O)[O-]`, the half-life at 200 µM in data set [1] is < 1 min. Besides, the remaining at 3 h in [2] and in data set [3] was 98% in each case. Besides, the Activity in the data set filed under Homo sapiens is 9%. The IC50 in data set [4] stood at 194 µM.
In [1], `CC(=O)Oc1ccccc1C(=O)OCOC(=O)Oc1ccc(CCCO[N+](=O)[O-])cc1` registered a half-life at 200 µM of 1.6 min. For the same molecule, the remaining at 3 h in [2] and in data set [3] was 98% throughout. For the same molecule, the Activity in the data set listed under Homo sapiens stood at 40%. The concentration for half-maximal inhibition (IC50) in data set [4] came out at 68 µM.
